# Assay results as given in ChEMBL document CHEMBL3393016, “Development of novel Asf1-H3/H4 inhibitors” (Bioorg Med Chem Lett, 2015).
# Activity calls are given as the source filed them. The calls are words filed in the database; no cut-off is given here.
# Target: T1, Histone chaperone ASF1A (Homo sapiens, UniProt Q9Y294)
# Experiment: Inhibition of globular core domain of Asf1 (unknown origin) binding with H3/H4 after 15 to 30 mins by ELISA assay
# Outline: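 Wells coated with H3/H4 dimer at 1 μg/mL in PBS-T at 4°C overnight, then blocked with 5% milk in PBS-T. Asf1 globular core at 5 μM preincubated with compound at 100 μM (or various concentrations) for 1 h at 4°C. Samples diluted in 10 mM Tris pH 7.9, 1 mM DTT and bound to plate 1 h at room temperature. Bound Asf1 detected with anti-Asf1 and HRP secondary antibodies, then TMB for 15–30 min; OD read at 450 nm.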
# T1 sequence (Q9Y294 whole entry, the tested form may be a part): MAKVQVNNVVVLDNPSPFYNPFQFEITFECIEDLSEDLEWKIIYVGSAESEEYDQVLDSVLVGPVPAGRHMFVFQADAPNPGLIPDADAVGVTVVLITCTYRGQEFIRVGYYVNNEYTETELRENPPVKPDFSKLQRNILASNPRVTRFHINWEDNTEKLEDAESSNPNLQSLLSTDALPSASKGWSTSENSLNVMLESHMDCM
row,inhibition,Compound
1,Active,COc1cc(C2C(Cl)C(=O)N2NC(=O)c2ccc(N)cc2)cc(Br)c1O (configuration not stated)
2,Active,COc1ccc(-c2cc([C@@H](O)[C@@H]3CCCCN3)c3ccccc3n2)cc1 (racemic)

# Test system: MDA-MB-231
# Experiment: Cytotoxicity against human MDA-MB-231 cells assessed as inhibition of cell viability at 24 uM after 24 hrs by trypan blue exclusion assay
# Type: functional, cell-based
# Outline: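 MDA-MB-231 cells grown to 80% confluence, seeded at 1.5 × 10^5 cells/mL and incubated overnight. Medium then replaced with serum-free medium containing drug at 24 μM. After 1 h, FBS added to each well. Viable cell density counted by trypan blue exclusion after a further 24 h. Viability expressed as percent of DMSO-only control.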
row,Compound,inhibition
1,COc1ccc(-c2cc(C(=O)NCCO)c3ccccc3n2)cc1,inactive
2,COc1ccc(-c2cc(C(=O)N3CCCCC3)c3ccccc3n2)cc1,inactive
3,COc1ccc(-c2cc([C@@H](O)[C@@H]3CCCCN3)c3ccccc3n2)cc1 (racemic),Active
4,COc1ccc(-c2cc(C(=O)C3CCCCN3)c3ccccc3n2)cc1 (configuration not stated),inactive
5,COc1ccc(-c2cc(C(=O)N(C)C)c3ccccc3n2)cc1,inactive
6,COc1ccc(-c2cc([C@H](O)[C@@H]3CCCCN3)c3ccccc3n2)cc1 (racemic),Active
7,COc1ccc(-c2cc(C(=O)N3CCOCC3)c3ccccc3n2)cc1,inactive
8,CCN(CC)C(=O)c1cc(-c2ccc(OC)cc2)nc2ccccc12,inactive

# Target: T1, Histone chaperone ASF1A
# Experiment: Inhibition of His-tagged human Asf1a binding with H3/H4 assessed as fluorescence intensity after 30 mins by ALPHA assay
row,Compound,IC50
1,O=C(N/N=C/c1cccc(OCCN2CCOCC2)c1)c1ccc(NC(=O)c2ccccc2)cc1,> 100 µM
2,O=C(N/N=C/c1cc(Br)ccc1O)c1ccncc1,0.6 µM
3,COc1cc(/C=N/NC(=O)C2CCNCC2)cc(Br)c1O,> 100 µM
4,COc1cc(/C=N/NC(=O)C2CCOCC2)cc(Br)c1O,> 100 µM

# Now from value to molecule:
row,IC50,Compound
1,> 100 µM,COc1cc(C/C=N/NC(=O)c2ccc(NC(=O)c3ccccc3)cc2)cc(Br)c1O
2,> 100 µM,COc1cc(/C=N/NC(=O)c2ccccc2)cc(Br)c1O
3,> 100 µM,COc1cc(/C=N/NC(=O)c2ccc(NC(C)=O)nc2)cc(Br)c1O
4,> 12 µM,COc1cc(/C=N/N(C)C(=O)c2ccc(NC(=O)c3ccccc3)cc2)cc(Br)c1O
5,> 100 µM,COc1cc(/C=N/NC(=O)c2ccc(NC(=O)c3ccccc3)cc2)ccc1O
6,> 100 µM,O=C(N/N=C/c1ccncc1)c1ccc(NC(=O)c2ccccc2)cc1
7,> 100 µM,COc1cc(/C=N/NC(=O)Cc2ccc(NC(=O)c3ccccc3)cc2)cc(Br)c1O
8,> 100 µM,COc1cc(/C=N/NC(=O)c2ccc(NC(C)=O)cc2)cc(Br)c1O
9,> 100 µM,COc1cc(/C=N/NC(=O)c2ccncc2)cc(Br)c1O
10,> 100 µM,COc1cc(/C=N/NC(=O)c2ccc(NC(=O)c3ccccc3)cc2)ccn1
11,> 100 µM,COc1cc(CNNC(=O)c2ccc(NC(=O)c3ccccc3)cc2)cc(Br)c1O
12,> 100 µM,COc1cc(CCNC(=O)c2ccc(NC(=O)c3ccccc3)cc2)cc(Br)c1O
13,> 100 µM,COc1cc(/C=N/NC(=O)c2ccc(NC(=O)c3ccccc3)c(COCCN(C)C)c2)cc(Br)c1O
